What all share (type): functional
In assay [1] the test system is Mus musculus. As to the kind of experiment: Antinociceptive activity in ip dosed Swiss albino mouse assessed as latency time by hot plate method. The procedure, abridged:
(§1)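 Swiss albino mice (20–25 g) were housed 7 days at 30 ± 1 °C before testing, in groups of six. Compounds were given ip at 9.5–12.58 mg/kg as a 0.2% Tween suspension. Mice were placed on a 55 ± 0.5 °C hot plate before dosing and at 15, 30, 60 and 120 min after dosing, with a 15 s cut-off. Significance was assessed by Student's t test.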

Assay [2] concerns Mus musculus. Put plainly: Antinociceptive activity in ip dosed Swiss albino mouse assessed as latency time after 15 mins by hot plate method. The procedure, abridged:
as §1

For assay [3], the system named is Mus musculus. Put plainly: Antinociceptive activity in ip dosed Swiss albino mouse assessed as latency time after 30 mins by hot plate method. Summed up:
as §1
In general terms: In hot-plate and tail-flick tests a longer latency is read as antinociception.

The subject of assay [4] is Mus musculus. As to the kind of experiment: Antinociceptive activity in ip dosed Swiss albino mouse assessed as latency time after 60 mins by hot plate method. Summed up:
as §1

Assay [5] deals with Mus musculus. As to the kind of experiment: Antinociceptive activity in ip dosed Swiss albino mouse assessed as latency time after 120 mins by hot plate method. The procedure, abridged:
as §1

Assay [6] deals with Mus musculus. Put plainly: Antinociceptive activity in ip dosed Swiss albino mouse assessed as latency time by tail flick method. Summed up:
(§2)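 Swiss albino mice (20–25 g) received compounds ip at 9.5–12.58 mg/kg in 0.2% Tween suspension. Tail-flick latency to radiant heat was measured, with stimulus intensity set to give a 3–4 s baseline. Readings were taken just before injection and at 15, 30, 60 and 120 min after. Significance was assessed by Student's t test.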

Assay [7] deals with Mus musculus. As to the kind of experiment: Antinociceptive activity in ip dosed Swiss albino mouse assessed as latency time after 15 mins by tail flick method. Summed up: as §2
Assay [8] has as its system Mus musculus. Put plainly: Antinociceptive activity in ip dosed Swiss albino mouse assessed as latency time after 30 mins by tail flick method. The procedure, abridged:
as §2

The subject of assay [9] is Mus musculus. Put plainly: Antinociceptive activity in ip dosed Swiss albino mouse assessed as latency time after 60 mins by tail flick method. Summed up:
as §2

The test system of assay [10] is Mus musculus. As to the kind of experiment: Antinociceptive activity in ip dosed Swiss albino mouse assessed as latency time after 120 mins by tail flick method. The procedure, abridged:
as §2

In another assay the test system is Rattus norvegicus. As to the kind of experiment: Antiinflammatory activity assessed as reduction of carrageenan-induced paw volume in intraperitoneally dosed Wistar rat after 3 hrs. More on the design: scale not given: the % may be the effect or the level left. Summed up:
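Wistar rats of either sex (120–150 g) were dosed ip with compounds at 9.5–12.58 mg/kg in 0.2% Tween suspension. After 1 h, 0.05 ml of 1.0% w/v carrageenan in 0.9% NaCl was injected into the left hind paw. Paw volume was measured by mercury-displacement plethysmometry before injection and at 1, 2 and 3 h. Percent inhibition of the 3 h swelling was calculated.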

With `C=CCc1nc(-c2ccccc2)c(-c2ccccc2)[nH]1`, the Activity with Mus musculus [1] is 4.66 s; with Mus musculus [2], 5.08 s; with Mus musculus [3] it was 5.12 s; in the assay on Mus musculus [4], 5.33 s; in the assay with Mus musculus [5], 5.47 s; with Mus musculus [6], 3.98 s. For the same compound, the Activity in the assay with Mus musculus [7] worked out at 4.02 s; in the assay with Mus musculus [8], 4.23 s; in the assay with Mus musculus [9], 4.27 s; with Mus musculus [10], 4.29 s; with Rattus norvegicus it was 32.56%.
For `Ic1ccc(-c2nc(-c3ccccc3)c(-c3ccccc3)[nH]2)cc1`, the Activity in the assay with Mus musculus [1] is 4.45 s; with Mus musculus [2] it was 4.64 s; in the assay on Mus musculus [3], 5.33 s; with Mus musculus [4] it was 6.18 s; in the assay with Mus musculus [5], 6.18 s; in the assay on Mus musculus [6], 4.16 s. The Activity in the assay on Mus musculus [7] was found to be 4.26 s; with Mus musculus [8], 5.21 s; with Mus musculus [9], 5.89 s; in the assay on Mus musculus [10], 6.5 s; in the assay with Rattus norvegicus, 27.91%.
For `c1ccc(-c2nc[nH]c2-c2ccccc2)cc1`, the Activity was found to be 4.66 s in the assay on Mus musculus [1]; 4.83 s in the assay with Mus musculus [2]; 4.83 s in the assay on Mus musculus [3]; 5.05 s with Mus musculus [4]; 5.2 s with Mus musculus [5]; 3.9 s in the assay with Mus musculus [6]. Further, the Activity in the assay on Mus musculus [7] worked out at 3.92 s; in the assay with Mus musculus [8], 4.01 s; in the assay with Mus musculus [9], 4.01 s; with Mus musculus [10] it was 4.02 s; with Rattus norvegicus it was 20.94%.
Regarding `COc1cccc(-c2nc(-c3ccccc3)c(-c3ccccc3)[nH]2)c1`, the Activity with Mus musculus [1] is recorded as 4.67 s; in the assay with Mus musculus [2], 5.02 s; in the assay on Mus musculus [3], 6.15 s; in the assay with Mus musculus [4], 7.42 s; in the assay with Mus musculus [5], 8.79 s; with Mus musculus [6] it was 4.12 s. Also, the Activity in the assay on Mus musculus [7] came to 4.12 s; with Mus musculus [8], 4.56 s; in the assay on Mus musculus [9] it was 6.75 s; with Mus musculus [10] it was 7.99 s; in the assay on Rattus norvegicus it was 37.21%.
`Fc1ccc(-c2nc(-c3ccccc3)c(-c3ccccc3)[nH]2)cc1`: the Activity in the assay on Mus musculus [1] came to 4.78 s; in the assay with Mus musculus [2] it was 4.93 s; with Mus musculus [3], 7.5 s; in the assay with Mus musculus [4], 9.33 s; in the assay with Mus musculus [5] it was 10.83 s; in the assay on Mus musculus [6], 4.55 s. The Activity turned out to be 4.87 s with Mus musculus [7]; 7.14 s with Mus musculus [8]; 8.92 s in the assay on Mus musculus [9]; 10.67 s in the assay on Mus musculus [10]; 79.07% in the assay on Rattus norvegicus.
With `CN(C)c1ccc(-c2nc(-c3ccccc3)c(-c3ccccc3)[nH]2)cc1`, the Activity with Mus musculus [1] worked out at 4.5 s; with Mus musculus [2], 4.76 s; in the assay with Mus musculus [3], 7.16 s; in the assay with Mus musculus [4], 8.33 s; in the assay with Mus musculus [5] it was 10.3 s; in the assay on Mus musculus [6] it was 4.26 s. Besides, the Activity in the assay with Mus musculus [7] came to 4.45 s; in the assay on Mus musculus [8] it was 6.32 s; in the assay with Mus musculus [9], 7.93 s; in the assay on Mus musculus [10], 10.18 s; in the assay on Rattus norvegicus it was 69.77%.
As for `Cc1nc(-c2ccccc2)c(-c2ccccc2)[nH]1`, the Activity in the assay on Mus musculus [1] is 4.65 s; with Mus musculus [2] it was 5.1 s; in the assay with Mus musculus [3], 5.33 s; with Mus musculus [4] it was 5.47 s; with Mus musculus [5], 5.52 s; in the assay on Mus musculus [6], 4.12 s. For the same compound, the Activity in the assay with Mus musculus [7] is listed as 4.17 s; in the assay with Mus musculus [8], 4.28 s; with Mus musculus [9], 4.35 s; in the assay on Mus musculus [10] it was 4.35 s; with Rattus norvegicus, 25.59%.
As to `O=[N+]([O-])c1ccc(-c2nc(-c3ccccc3)c(-c3ccccc3)[nH]2)cc1`, the Activity is given as 4.37 s in the assay with Mus musculus [1]; 4.6 s with Mus musculus [2]; 4.66 s in the assay on Mus musculus [3]; 5.82 s in the assay on Mus musculus [4]; 5.83 s with Mus musculus [5]; 4.13 s in the assay on Mus musculus [6]. Besides, the Activity in the assay with Mus musculus [7] amounted to 4.14 s; in the assay with Mus musculus [8] it was 5.09 s; in the assay with Mus musculus [9], 5.12 s; in the assay on Mus musculus [10], 5.13 s; with Rattus norvegicus it was 25.59%.
Regarding `c1ccc(-c2nc(-c3ccccc3)c(-c3ccccc3)[nH]2)cc1`, the Activity in the assay with Mus musculus [1] stood at 4.63 s; in the assay with Mus musculus [2], 4.58 s; with Mus musculus [3] it was 5.28 s; in the assay with Mus musculus [4], 6.07 s; in the assay on Mus musculus [5] it was 6.1 s; in the assay on Mus musculus [6], 4.13 s. The Activity in the assay with Mus musculus [7] turned out to be 4.13 s; in the assay on Mus musculus [8], 4.67 s; with Mus musculus [9], 5.12 s; in the assay on Mus musculus [10], 5.78 s; in the assay with Rattus norvegicus, 30.24%.
For `Clc1ccc(-c2nc(-c3ccccc3)c(-c3ccccc3)[nH]2)cc1`, the Activity in the assay on Mus musculus [1] is recorded as 4.66 s; with Mus musculus [2], 4.9 s; in the assay on Mus musculus [3] it was 7.43 s; in the assay with Mus musculus [4], 8.98 s; in the assay with Mus musculus [5], 10.35 s; in the assay with Mus musculus [6] it was 4.52 s. In addition, the Activity in the assay with Mus musculus [7] was 4.67 s; in the assay with Mus musculus [8], 6.92 s; in the assay with Mus musculus [9] it was 8.37 s; in the assay with Mus musculus [10] it was 10.5 s; in the assay on Rattus norvegicus it was 81.4%.
As for `Nc1ccc(-c2nc(-c3ccccc3)c(-c3ccccc3)[nH]2)cc1`, the Activity was 4.48 s in the assay on Mus musculus [1]; 4.69 s in the assay with Mus musculus [2]; 7.01 s in the assay on Mus musculus [3]; 8.25 s in the assay with Mus musculus [4]; 10.08 s in the assay on Mus musculus [5]; 4.22 s with Mus musculus [6]. The Activity is on record as 4.27 s with Mus musculus [7]; 6.18 s with Mus musculus [8]; 7.77 s in the assay with Mus musculus [9]; 10.05 s in the assay with Mus musculus [10]; 81.4% in the assay with Rattus norvegicus.
As to `Oc1ccc(-c2nc(-c3ccccc3)c(-c3ccccc3)[nH]2)cc1`, the Activity in the assay with Mus musculus [1] is recorded as 4.55 s; in the assay on Mus musculus [2] it was 4.81 s; in the assay on Mus musculus [3], 7.21 s; in the assay on Mus musculus [4], 8.63 s; with Mus musculus [5], 10.33 s; in the assay on Mus musculus [6], 4.4 s. In addition, the Activity with Mus musculus [7] is on record as 4.48 s; with Mus musculus [8], 6.79 s; in the assay with Mus musculus [9], 8.18 s; in the assay on Mus musculus [10] it was 10.33 s; in the assay with Rattus norvegicus, 83.73%.
On to `Cc1ccc(-c2nc(-c3ccccc3)c(-c3ccccc3)[nH]2)cc1`, for which the Activity in the assay with Mus musculus [1] was found to be 4.35 s; in the assay on Mus musculus [2] it was 4.5 s; with Mus musculus [3] it was 4.62 s; with Mus musculus [4] it was 4.83 s; with Mus musculus [5], 4.82 s; in the assay on Mus musculus [6] it was 4.14 s. Also, the Activity in the assay on Mus musculus [7] stood at 4.14 s; in the assay on Mus musculus [8] it was 4.82 s; in the assay on Mus musculus [9], 4.82 s; in the assay with Mus musculus [10] it was 4.89 s; in the assay with Rattus norvegicus it was 11.63%.
For the compound `Cc1cccc(-c2nc(-c3ccccc3)c(-c3ccccc3)[nH]2)c1`, the Activity is 4.56 s in the assay on Mus musculus [1]; 4.6 s in the assay on Mus musculus [2]; 4.63 s with Mus musculus [3]; 4.67 s in the assay with Mus musculus [4]; 5.72 s in the assay on Mus musculus [5]; 4.1 s in the assay with Mus musculus [6]. The Activity is given as 4.1 s in the assay on Mus musculus [7]; 4.48 s with Mus musculus [8]; 5.89 s in the assay with Mus musculus [9]; 5.93 s with Mus musculus [10]; 9.31% with Rattus norvegicus.
Consider `COc1cc(-c2nc(-c3ccccc3)c(-c3ccccc3)[nH]2)ccc1O`, for which the Activity in the assay with Mus musculus [1] is given as 4.68 s; in the assay on Mus musculus [2], 5.23 s; in the assay with Mus musculus [3], 6.2 s; in the assay with Mus musculus [4], 7.92 s; in the assay with Mus musculus [5] it was 8.99 s; with Mus musculus [6], 4.16 s. Besides, the Activity in the assay on Mus musculus [7] worked out at 4.12 s; with Mus musculus [8], 5.57 s; with Mus musculus [9], 7.18 s; in the assay with Mus musculus [10], 8.34 s; in the assay with Rattus norvegicus, 58.14%.
With `Brc1ccc(-c2nc(-c3ccccc3)c(-c3ccccc3)[nH]2)cc1`, the Activity in the assay on Mus musculus [1] worked out at 4.45 s; in the assay on Mus musculus [2] it was 4.65 s; in the assay with Mus musculus [3], 6.37 s; in the assay on Mus musculus [4] it was 6.38 s; with Mus musculus [5], 6.38 s; in the assay on Mus musculus [6] it was 4.2 s. The Activity with Mus musculus [7] came to 4.45 s; in the assay on Mus musculus [8] it was 5.33 s; in the assay on Mus musculus [9] it was 6.5 s; in the assay on Mus musculus [10], 6.83 s; in the assay with Rattus norvegicus, 74.42%.

(Values after ChEMBL document CHEMBL1144541, “Antinociceptive and antiinflammatory activities and QSAR studies on 2-substituted-4,5-diphenyl-1H-imidazoles” (2007).)
